The values below come from ChEMBL document CHEMBL1147741, “Chroman/catechol hybrids: synthesis and evaluation of their activity against oxidative stress induced cellular damage” (J Med Chem, 2006).

For one assay, the system named is HT-22. In words: Inhibition of glutamate-induced oxytosis of mouse hippocampal HT22 cells. In kind it is functional, cell-based. The procedure, abridged: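 HT22 cells were plated at 4000 per well in phenol-red-free DMEM-HEPES with dextran-charcoal-treated FBS for 24 h. Serial compound dilutions were added with or without 5 mM glutamate for 24 h at 37 °C, and viability was read by MTT formazan conversion. EC50 is the concentration giving glutamate-exposed viability 50% of non-exposed cells; 3-7 independent experiments, mean ± SEM.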

Assay [1] concerns Radical scavenging activity. Description: Antioxidant potency assessed chemically. In kind it is functional. In short, it runs like this:
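TEAC determined by the Rice-Evans and Miller method, using 0.3 mM trolox solution with data normalized to 1.0 mM trolox.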

For a further assay, the system named is Jurkat. Description: Activity against hydrogen peroxide induced DNA damage in Jurkat T cells. It counts as functional, cell-based, Homo sapiens. In short, it runs like this: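 Jurkat T cells (1.5 × 10⁵ per well, RPMI 1640 with 10% FCS) were preincubated 1 h at 37 °C, given compound 30 min before glucose oxidase (60 ng, about 11.8 µM H₂O₂/min), and exposed 10 min. Alkaline comet assay followed: lysis, unwinding at pH >13 for 40 min, electrophoresis at 1 V/cm for 30 min, Hoechst 33342 staining, visual scoring of 100 nucleoids. IC50 is the concentration halving strand breakage.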

The mark [2] stands for this setting: Homo sapiens, Jurkat, read-out: IC50.

The structures appear in SMILES notation. Bounds are passed on as bounds.

What is called EC50 is the concentration giving half of the maximal effect. By IC50 is commonly meant the concentration that inhibits the measured activity by half. As for `Cc1c(C)c2c(c(C)c1O)CCC(C)(C(=O)N1CCN(C(=O)/C=C/c3ccc(O)c(O)c3)CC1)O2` (stereo unspecified), a half-maximal response in the assay with HT-22 (EC50) required 1480 nM. The compound further came in with an Activity in assay [1] of 6.55 µM. In addition, the IC50 with Jurkat (setting [2]) amounted to 50 µM.

Consider `Cc1c(C)c2c(c(C)c1O)CCC(C)(C(=O)NCCNC(=O)/C=C/c1ccc(O)c(O)c1)O2` (stereo unspecified), for which the EC50 with HT-22 is 7360 nM. In assay [1], this compound showed an Activity of 6.5 µM. Also, the IC50 with Jurkat (setting [2]) is 75 µM.

Regarding `Cc1c(C)c2c(c3c1OC(c1ccc(O)c(O)c1)C3)CCC(C)(C)O2` (stereo unspecified), the EC50 in the assay on HT-22 amounted to 1000 nM. Besides, in assay [1], the Activity was found to be 5.9 µM. Besides, in the assay with Jurkat (setting [2]), the IC50 was found to be 10 µM.

`COc1ccc(C#Cc2c(O)c(C)c(C)c3c2CCC(C)(C)O3)cc1OC` came in with an EC50 in the assay on HT-22 greater than 10000 nM.

For `Cc1c(C)c2c(c(C)c1O)CCC(C)(C(=O)NCCN1CCN(C(=O)/C=C/c3ccc(O)c(O)c3)CC1)O2` (stereo unspecified), the midpoint of the response with HT-22, the EC50, lay at 6350 nM. The compound further registered an Activity in assay [1] of 6.24 µM. Moreover, the IC50 with Jurkat (setting [2]) was determined as 20 µM.

`Cc1c(C)c2c(c(C)c1O)CCC(C)(C(=O)NCCNCCNC(=O)/C=C/c1ccc(O)c(O)c1)O2` (stereo unspecified) registered an EC50 in the assay with HT-22 greater than 10000 nM. The Activity in assay [1] was found to be 6.33 µM. Moreover, in the assay on Jurkat (setting [2]), the IC50 was 50 µM.

Take `COc1c(C)c(C)c2c(c1NC(=O)/C=C/c1ccc(O)c(O)c1)CCC(C)(C)O2`: in the assay with HT-22, the concentration for a half-maximal effect (EC50) is greater than 10000 nM. In assay [1], this compound returned an Activity of 6.53 µM. In addition, the IC50 in the assay on Jurkat (setting [2]) was 20 µM.

`COc1c(C)c(C)c2c(c1CNC(=O)/C=C/c1ccc(O)c(O)c1)CCC(C)(C)O2` displayed an EC50 in the assay with HT-22 of 2150 nM. For the same compound, in assay [1], the Activity stood at 3.8 µM. Moreover, in the assay with Jurkat (setting [2]), the IC50 turned out to be 1 µM.

The compound `COc1ccc(/C=C/c2c3c(c(C)c(C)c2OC)OC(C)(C)CC3)cc1OC` showed an EC50 in the assay with HT-22 greater than 10000 nM.

Consider `COc1c(C)c(C)c2c(c1C)CCC(C)(C(=O)N1CCN(C(=O)/C=C/c3ccc(O)c(O)c3)CC1)O2` (stereo unspecified), for which the EC50 with HT-22 is 2110 nM. In assay [1], this compound registered an Activity of 6.12 µM. Besides, the concentration for half-maximal inhibition (IC50) with Jurkat (setting [2]) came out at 50 µM.

With `Cc1c(C)c2c(c(C)c1O)CCC(C)(C(=O)O)O2` (stereo unspecified) [TROLOX], in assay [1], the Activity worked out at 1 µM. The half-maximal inhibitory concentration (IC50) entry with Jurkat (jurkat) is recorded as “Not Active”.

Compound `COc1ccc(CCc2c3c(c(C)c(C)c2OC)OC(C)(C)CC3)cc1OC` returned an EC50 in the assay on HT-22 of 4590 nM. In assay [1], this compound showed an Activity of 0.05 µM. For the same compound, in the assay with Jurkat (jurkat), the IC50 result is recorded as “Not Active”.

In assay [1], `O=C(O)/C=C/c1ccc(O)c(O)c1` [CAFFEIC ACID] gave an Activity of 1.2 µM. For the same compound, the IC50 entry with Jurkat (jurkat) was “Not Active”.

`Cc1c(C)c2c(c(C)c1O)CCC(C)(CNC(=O)/C=C/c1ccc(O)c(O)c1)O2` (stereo unspecified) showed an EC50 in the assay with HT-22 of 1140 nM. The compound further displayed an Activity in assay [1] of 6.53 µM. In addition, the IC50 in the assay with Jurkat (setting [2]) was determined as 25 µM.

In the case of `Cc1c(C)c2c(c(CCc3ccc(O)c(O)c3)c1O)CCC(C)(C)O2`, the EC50 with HT-22 stood at 930 nM. For the same compound, the Activity in assay [1] came to 3.74 µM. Also, the IC50 in the assay on Jurkat (setting [2]) was 5 µM.

For the compound `COc1ccc(/C=C/C(=O)N2CCN(C(=O)C3(C)CCc4c(C)c(O)c(C)c(C)c4O3)CC2)cc1OC` (stereo unspecified), in the assay with HT-22, the EC50 was 650 nM. The Activity in assay [1] came to 1.26 µM. Also, the IC50 entry in the assay with Jurkat (jurkat) was “Not Active”.

As to `COc1c(C)c(C)c2c(c1CCc1ccc(O)c(O)c1)CCC(C)(C)O2`, the response in the assay on HT-22 was half-maximal at 1170 nM (EC50). The Activity in assay [1] amounted to 1.6 µM. For the same compound, the IC50 in the assay on Jurkat (setting [2]) was 10 µM.

`O=c1c(O)c(-c2ccc(O)c(O)c2)oc2cc(O)cc(O)c12` [QUERCETIN] yielded an EC50 in the assay on HT-22 of 2980 nM. The Activity in assay [1] came to 4.3 µM. Besides, in the assay with Jurkat (setting [2]), the IC50 came out at 5 µM.

Compound `Cc1c(C)c2c(c(NC(=O)/C=C/c3ccc(O)c(O)c3)c1O)CCC(C)(C)O2` returned an EC50 in the assay with HT-22 of 1230 nM. In assay [1], the Activity is 4.28 µM. Also, in the assay with Jurkat (setting [2]), the IC50 worked out at 5 µM.
